Test results taken from ChEMBL document CHEMBL5678801, “A benzothiophene inhibitor of mitogen-activated protein kinase-activated protein kinase 2 inhibits tumor necrosis factor alpha production and has oral anti-inflammatory efficacy in acute and chronic models of inflammation” (J Pharmacol Exp Ther, 2010).

Experiments:
[1] = target: T1, Serine/threonine-protein kinase 17A (Homo sapiens, UniProt Q9UEE5); test: Inhibition of DRAK1 (unknown origin)
T1 sequence (Q9UEE5 whole entry): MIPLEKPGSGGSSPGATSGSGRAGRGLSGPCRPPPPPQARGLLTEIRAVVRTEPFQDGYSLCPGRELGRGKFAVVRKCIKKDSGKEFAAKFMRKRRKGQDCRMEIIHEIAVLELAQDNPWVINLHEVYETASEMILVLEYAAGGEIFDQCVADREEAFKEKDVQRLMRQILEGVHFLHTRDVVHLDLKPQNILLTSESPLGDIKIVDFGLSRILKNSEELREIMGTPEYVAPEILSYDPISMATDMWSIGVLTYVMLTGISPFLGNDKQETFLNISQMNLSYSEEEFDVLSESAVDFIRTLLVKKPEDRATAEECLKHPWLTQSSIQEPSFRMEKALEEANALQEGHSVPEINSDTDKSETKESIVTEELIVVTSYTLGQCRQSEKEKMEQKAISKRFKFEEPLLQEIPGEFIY
Procedure, shortened: (§1)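 Kinase panel: 200 kinases were first screened at 1 μM inhibitor for percent inhibition. Those above 50% inhibition were then titrated for IC50. MgATP was fixed at the Km(app) determined for each enzyme.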

[2] = target: MAP kinase-activated protein kinase 2 (Homo sapiens, UniProt P49137)
Chain of MAP kinase-activated protein kinase 2 (P49137 whole entry, looked up): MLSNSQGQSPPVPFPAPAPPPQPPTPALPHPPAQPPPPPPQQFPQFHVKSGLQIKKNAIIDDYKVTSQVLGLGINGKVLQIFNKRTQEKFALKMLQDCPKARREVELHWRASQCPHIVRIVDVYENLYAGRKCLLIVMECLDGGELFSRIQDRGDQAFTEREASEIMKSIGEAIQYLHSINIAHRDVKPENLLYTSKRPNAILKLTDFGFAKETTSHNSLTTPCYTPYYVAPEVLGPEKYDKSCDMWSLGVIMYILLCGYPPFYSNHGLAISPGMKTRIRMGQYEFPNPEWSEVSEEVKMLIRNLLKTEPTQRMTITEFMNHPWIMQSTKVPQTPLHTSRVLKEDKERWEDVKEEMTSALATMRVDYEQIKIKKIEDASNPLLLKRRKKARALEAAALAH

[3] = Antiinflammatory activity in human Whole blood cell assessed as inhibition of LPS induced IL-6 production preincubated for 1 hr followed by LPS stimulation and measured after 16 hrs by MSD analysis; format: functional, cell-based
Procedure, shortened: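 Human whole blood was stimulated ex vivo with LPS 100 ng/ml. Plasma cytokines were read by MSD 4-plex: TNFα at 4 h; IL-1β, IL-6 and IL-8 at 16 h. Data are means ±S.E.M. of two independent experiments in duplicate, three donors. IC50 by 4-parameter nonlinear regression.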

[4] = target: T2, MAP kinase-activated protein kinase 5 (Homo sapiens, UniProt Q8IW41); test: Inhibition of recombinant PRAK (unknown origin) expressed in Escherichia coli using KKKALSRQLSVAA as substrate incubated for 1 hr followed by substrate addition in presence of ATP
T2 sequence (Q8IW41 whole entry): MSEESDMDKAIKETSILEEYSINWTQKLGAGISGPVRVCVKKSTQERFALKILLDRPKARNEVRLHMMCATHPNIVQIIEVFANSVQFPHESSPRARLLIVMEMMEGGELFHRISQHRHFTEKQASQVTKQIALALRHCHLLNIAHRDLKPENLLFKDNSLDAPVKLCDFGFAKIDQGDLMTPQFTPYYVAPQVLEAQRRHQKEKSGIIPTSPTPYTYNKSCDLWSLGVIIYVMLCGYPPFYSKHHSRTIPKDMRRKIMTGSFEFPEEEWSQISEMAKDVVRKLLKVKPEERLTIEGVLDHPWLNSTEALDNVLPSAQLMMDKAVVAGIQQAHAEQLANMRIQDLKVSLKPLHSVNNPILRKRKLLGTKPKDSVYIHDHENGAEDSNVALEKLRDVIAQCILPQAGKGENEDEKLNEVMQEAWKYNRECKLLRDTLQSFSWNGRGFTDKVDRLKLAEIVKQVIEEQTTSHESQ
Procedure, shortened: (§2)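 Recombinant kinase first activated with activated p38α (1:50 molar ratio) and 250 μM ATP for 1 hr at 30°C. Activity measured by 33P-labelled product peptide, separated by ion exchange. MgATP fixed at the Km(app) determined for each enzyme. IC50 values from duplicate experiments.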

[5] = target: MAP kinase-activated protein kinase 3 (Homo sapiens, UniProt Q16644); test: Inhibition of recombinant MK3 (unknown origin) expressed in Escherichia coli using KKKALSRQLSVAA as substrate incubated for 1 hr followed by substrate addition in presence of ATP; procedure, shortened: as §2
Chain of MAP kinase-activated protein kinase 3 (Q16644 whole entry): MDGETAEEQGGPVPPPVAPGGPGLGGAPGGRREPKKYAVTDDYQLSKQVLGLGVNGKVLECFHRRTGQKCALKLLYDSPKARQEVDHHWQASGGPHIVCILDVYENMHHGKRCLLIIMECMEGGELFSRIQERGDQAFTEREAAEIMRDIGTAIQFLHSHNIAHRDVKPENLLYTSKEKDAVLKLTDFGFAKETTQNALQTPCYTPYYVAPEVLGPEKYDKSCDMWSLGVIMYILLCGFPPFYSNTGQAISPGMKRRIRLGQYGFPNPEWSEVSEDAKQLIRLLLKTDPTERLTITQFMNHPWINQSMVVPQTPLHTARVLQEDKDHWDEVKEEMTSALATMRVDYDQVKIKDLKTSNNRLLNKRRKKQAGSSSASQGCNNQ

[6] = Inhibition of TNF-alpha production in LPS-induced human U-937 cells preincubated with compound for 1 hr followed by LPS induction and measured after 4 hrs by MSD analysis; format: functional, cell-based
Procedure, shortened: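 U937 cells were pretreated with compound for 1 h (<1% DMSO final), then stimulated with LPS 100 ng/ml at 37°C. Media TNFα was read at 4 h by MSD electrochemiluminescence. Three separate experiments in duplicate, mean ±S.E.M. IC50 by 4-parameter nonlinear regression.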

[7] = AUC (0 to infinity) in Sprague-Dawley rat at 3 mg/kg, po measured upto 24 hrs by […] analysis; format: ADME, organism-based; settings: in vivo
Procedure, shortened: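 Male Sprague-Dawley rats (275-300 g), carotid-catheterized and acclimated overnight. Dosing was i.v. at 1 mpk (n=2) in 70% saline/20% PEG-400/10% ethanol, or oral at 3 mpk (n=3) as a suspension in 0.5% HPMC/Tween. Plasma drug was measured by LC-MS/MS. Cmax and Tmax were read from individual profiles. t½ came from the terminal log-linear slope and AUC by the linear trapezoidal rule. CL = dose/AUC0-∞, Vdss = CL×MRT, F = dose-normalized AUC po/iv.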

[8] = target: T3, Serine/threonine-protein kinase BRSK2 (Homo sapiens, UniProt Q8IWQ3); test: Inhibition of BrSK2 (unknown origin); procedure, shortened: as §1
T3 sequence (Q8IWQ3 whole entry): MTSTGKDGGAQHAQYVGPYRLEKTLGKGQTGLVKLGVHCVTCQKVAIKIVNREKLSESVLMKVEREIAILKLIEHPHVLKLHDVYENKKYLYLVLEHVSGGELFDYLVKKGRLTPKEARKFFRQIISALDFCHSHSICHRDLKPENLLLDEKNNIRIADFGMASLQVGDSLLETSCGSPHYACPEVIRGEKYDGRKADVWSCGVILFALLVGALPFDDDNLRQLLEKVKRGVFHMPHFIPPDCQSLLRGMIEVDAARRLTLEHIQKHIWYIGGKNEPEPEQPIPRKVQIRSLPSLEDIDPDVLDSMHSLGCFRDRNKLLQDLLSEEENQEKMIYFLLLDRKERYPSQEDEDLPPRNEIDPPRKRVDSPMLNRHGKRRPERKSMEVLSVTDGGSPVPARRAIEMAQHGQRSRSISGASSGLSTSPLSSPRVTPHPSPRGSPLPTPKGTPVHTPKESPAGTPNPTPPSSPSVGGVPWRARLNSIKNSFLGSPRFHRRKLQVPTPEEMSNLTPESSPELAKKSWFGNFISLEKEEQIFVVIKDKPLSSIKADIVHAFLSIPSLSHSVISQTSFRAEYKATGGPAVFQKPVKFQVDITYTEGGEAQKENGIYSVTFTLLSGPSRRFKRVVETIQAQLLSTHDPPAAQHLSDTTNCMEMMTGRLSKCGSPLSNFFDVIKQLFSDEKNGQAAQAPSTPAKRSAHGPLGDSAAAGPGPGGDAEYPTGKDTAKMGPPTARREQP

Cc1ccc(-c2ccc3c(ccc4sc5c(c43)NC[C@@H](C)NC5=O)n2)cn1
IC50 [1]: 71 nM
T1/2 [2]: 2.43 min
IC50 [3]: 10300 nM
IC50 [4]: 5 nM
IC50 [5]: 53 nM
IC50 [6]: 159 nM
AUC(0-inf) [7]: 1.8 µM·h
IC50 [8]: 90 nM
